Measured values taken from ChEMBL document CHEMBL1949527, “Use of copper(I) catalyzed azide alkyne cycloaddition (CuAAC) for the preparation of conjugated pyrrolo[2,3-a]carbazole Pim kinase inhibitors” (Eur J Med Chem, 2012).

Columns and labels:
[1] = target: T1, Serine/threonine-protein kinase pim-1 (Homo sapiens, UniProt P11309); experiment: Inhibition of human recombinant His6-tagged PIM1 expressed in Sf21 cells assessed as residual activity using RSRHSSYPAGT as substrate at 10 uM after 30 mins
Summary of the method: (§1)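 Residual activity at 10 μM inhibitor, run in duplicate. Assay buffer was 50 mM Tris/HCl pH 7.5, 0.1 mM EGTA, 0.1% 2-mercaptoethanol. Reactions were stopped with orthophosphoric acid and spotted onto P81 filters.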
Target sequence in this assay (P11309 whole entry, looked up): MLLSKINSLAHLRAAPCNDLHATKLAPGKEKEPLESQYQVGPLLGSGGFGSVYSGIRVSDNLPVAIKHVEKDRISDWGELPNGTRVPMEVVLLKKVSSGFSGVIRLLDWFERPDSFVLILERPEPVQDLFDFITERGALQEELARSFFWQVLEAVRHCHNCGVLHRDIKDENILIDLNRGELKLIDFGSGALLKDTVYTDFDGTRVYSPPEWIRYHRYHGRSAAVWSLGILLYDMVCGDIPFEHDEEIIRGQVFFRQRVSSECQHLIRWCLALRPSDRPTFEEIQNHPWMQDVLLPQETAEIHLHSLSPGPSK

[2] = target: T2, Serine/threonine-protein kinase pim-3 (Homo sapiens, UniProt Q86V86); experiment: Inhibition of human recombinant His6-tagged PIM3 expressed in Sf21 cells assessed as residual activity using RSRHSSYPAGT as substrate at 10 uM after 30 mins; summary of the method: as §1
[3] = target: T3, Serine/threonine-protein kinase pim-2 (Homo sapiens, UniProt Q9P1W9); experiment: Inhibition of human recombinant PIM2 expressed in Escherichia coli assessed as residual activity using RSRHSSYPAGT as substrate at 10 uM after 30 mins; summary of the method: as §1
Target sequence in this assay (Q9P1W9 whole entry, looked up): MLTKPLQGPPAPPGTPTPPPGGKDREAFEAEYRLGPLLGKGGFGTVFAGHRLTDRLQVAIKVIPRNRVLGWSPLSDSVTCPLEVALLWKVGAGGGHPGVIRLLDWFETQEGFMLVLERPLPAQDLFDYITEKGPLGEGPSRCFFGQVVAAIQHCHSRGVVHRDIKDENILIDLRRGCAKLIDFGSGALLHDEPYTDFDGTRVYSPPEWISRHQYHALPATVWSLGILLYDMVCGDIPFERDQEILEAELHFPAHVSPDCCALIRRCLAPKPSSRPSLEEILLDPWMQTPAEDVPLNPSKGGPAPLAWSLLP

[4] = target: T2, Serine/threonine-protein kinase pim-3; experiment: Inhibition of human recombinant His6-tagged PIM3 expressed in Sf21 cells using RSRHSSYPAGT as substrate after 30 mins
[5] = target: T1, Serine/threonine-protein kinase pim-1; experiment: Inhibition of human recombinant His6-tagged PIM1 expressed in Sf21 cells using RSRHSSYPAGT as substrate after 30 mins
Target sequence in this assay (P11309 whole entry): as the sequence (P11309 whole entry, looked up) above

[6] = target: T3, Serine/threonine-protein kinase pim-2; experiment: Inhibition of human recombinant PIM2 expressed in Escherichia coli using RSRHSSYPAGT as substrate after 30 mins
Target sequence in this assay (Q9P1W9 whole entry): as the sequence (Q9P1W9 whole entry, looked up) above

[7] = tested on: PC-3; experiment: Cellular uptake in human PC3 cells at 10 uM after 24 hrs by fluorescence microscopy; type: ADME, cell-based; details: pc-3, 24 h
Summary of the method: (§2)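 PC-3 cells in RPMI-1640 with 10% FBS, 2 mM L-glutamine and penicillin/streptomycin were grown overnight on coverslips, then exposed to 10 μM compound in DMSO (vehicle control 0,1% DMSO) for 24 h. Cells were PBS-washed, fixed 15 min in 4% paraformaldehyde and mounted. Fluorescence microscopy used a DAPI filter. Mean intensity was background-corrected and averaged from three regions in two parallel samples.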

[8] = Drug uptake in human PC3 cell nucleus at 10 uM after 24 hrs by fluorescence microscopy; type: ADME, cell-based; details: pc-3, 24 h; summary of the method: as §2
[9] = Drug uptake in human PC3 cell cytoplasm at 10 uM after 24 hrs by fluorescence microscopy; type: ADME, cell-based; details: pc-3, 24 h; summary of the method: as §2

SMILES	Activity [1] [%]	Activity [2] [%]	Activity [3] [%]	IC50 [4] [nM]	IC50 [5] [nM]	IC50 [6] [nM]	Drug uptake [7]	Drug uptake [8]	Drug uptake [9]
O=Cc1c[nH]c2c1ccc1c3ccccc3[nH]c12							Not Active		
CN(C)c1cccc2c(S(=O)(=O)NCc3cn(CCCCn4c5ccccc5c5ccc6c(C=O)c[nH]c6c54)nn3)cccc12	17	38	66					Not Active	Active
O=Cc1c[nH]c2c1ccc1c3ccccc3n(CCCCn3cc(CO)nn3)c12	8	23	36	235	315				
[N-]=[N+]=NCCCCn1c2ccccc2c2ccc3c(C=O)c[nH]c3c21	9	14	22	108	105				

The remaining lines, values ahead:

Activity [1] [%]	Activity [2] [%]	Activity [3] [%]	IC50 [4] [nM]	IC50 [5] [nM]	IC50 [6] [nM]	Drug uptake [7]	Drug uptake [8]	Drug uptake [9]	SMILES
7	1	6	13	8	350				O=Cc1cn2c3c1ccc1c4ccccc4n(c13)CCCC2
9	28	65	490	327					C[N+](C)(CCO)Cc1cn(CCCCn2c3ccccc3c3ccc4c(C=O)c[nH]c4c32)nn1
